Columns and labels:
NUAK1 = molecular target: T1, NUAK1 (Homo sapiens, UniProt O60285); test: MRC Dundee kinase panel screen at 10 μM; type: biochemical
T1 sequence (O60285 1-661): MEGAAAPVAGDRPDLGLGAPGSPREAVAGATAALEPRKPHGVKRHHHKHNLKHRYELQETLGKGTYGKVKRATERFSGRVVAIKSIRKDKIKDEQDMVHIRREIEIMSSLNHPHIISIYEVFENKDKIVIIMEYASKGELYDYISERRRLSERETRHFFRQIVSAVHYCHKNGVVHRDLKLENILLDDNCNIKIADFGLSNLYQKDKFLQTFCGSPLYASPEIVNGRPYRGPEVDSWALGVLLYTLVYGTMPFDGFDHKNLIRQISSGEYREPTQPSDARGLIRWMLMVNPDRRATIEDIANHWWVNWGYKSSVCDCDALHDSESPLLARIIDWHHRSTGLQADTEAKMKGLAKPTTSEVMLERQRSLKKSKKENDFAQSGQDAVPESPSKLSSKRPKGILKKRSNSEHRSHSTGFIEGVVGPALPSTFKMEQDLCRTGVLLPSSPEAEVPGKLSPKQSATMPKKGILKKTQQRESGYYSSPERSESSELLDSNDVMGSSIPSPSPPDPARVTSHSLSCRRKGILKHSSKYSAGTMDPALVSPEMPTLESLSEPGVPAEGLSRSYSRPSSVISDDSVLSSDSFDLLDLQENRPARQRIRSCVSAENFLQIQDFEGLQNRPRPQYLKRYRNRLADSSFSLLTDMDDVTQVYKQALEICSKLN

CK1γ2 = CK1γ2 (Homo sapiens, UniProt P78368); test: MRC Dundee kinase panel screen at 10 μM; type: biochemical
IRAK1 = IRAK1 (Homo sapiens, UniProt P51617); test: Dose–response of top 10 kinase hits; type: biochemical; conditions: read-out: IC50 IRAK1, n = 2
CSNK1G2 = CSNK1G2 (Homo sapiens, UniProt P78368); test: Dose–response of top 10 kinase hits; type: biochemical; conditions: read-out: IC50 CSNK1G2, n = 2
[1] = system: IL-1β expression in THP-1 cells; test: Cytokine dose–response curves in THP-1 cells; type: cell-based, human; conditions: read-out: IC50 IL-1β expression; LPS-stimulated THP-1, 24 h
Summary of the method: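 THP-1 cells differentiated with PMA (100 nM) for up to 72 h, then rested 24 h in PMA-free RPMI. Pretreated with test compound (3.2 nM–32 μM) or DMSO vehicle, then stimulated with LPS (10 ng/mL). After 24 h, TNF, IL-6 and IL-1β in supernatant measured by Luminex and expressed as percent of vehicle control; n = 3.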

[2] = Oral pharmacokinetics in Sprague-Dawley rats; type: in vivo
CIA mouse model = CIA mouse model of inflammatory arthritis; type: in vivo, DBA/1 mice
Summary of the method: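 Type II collagen emulsified 1:1 with Freund's complete adjuvant; mice anaesthetised with isoflurane and given intradermal tail-base injections (400 μg collagen total) on days 0 and 21, then randomised by body weight on day 21.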

[3] = 50 mg/kg IP, all joints (paws and knees), vs vehicle

Chain of IRAK1 (P51617 whole entry): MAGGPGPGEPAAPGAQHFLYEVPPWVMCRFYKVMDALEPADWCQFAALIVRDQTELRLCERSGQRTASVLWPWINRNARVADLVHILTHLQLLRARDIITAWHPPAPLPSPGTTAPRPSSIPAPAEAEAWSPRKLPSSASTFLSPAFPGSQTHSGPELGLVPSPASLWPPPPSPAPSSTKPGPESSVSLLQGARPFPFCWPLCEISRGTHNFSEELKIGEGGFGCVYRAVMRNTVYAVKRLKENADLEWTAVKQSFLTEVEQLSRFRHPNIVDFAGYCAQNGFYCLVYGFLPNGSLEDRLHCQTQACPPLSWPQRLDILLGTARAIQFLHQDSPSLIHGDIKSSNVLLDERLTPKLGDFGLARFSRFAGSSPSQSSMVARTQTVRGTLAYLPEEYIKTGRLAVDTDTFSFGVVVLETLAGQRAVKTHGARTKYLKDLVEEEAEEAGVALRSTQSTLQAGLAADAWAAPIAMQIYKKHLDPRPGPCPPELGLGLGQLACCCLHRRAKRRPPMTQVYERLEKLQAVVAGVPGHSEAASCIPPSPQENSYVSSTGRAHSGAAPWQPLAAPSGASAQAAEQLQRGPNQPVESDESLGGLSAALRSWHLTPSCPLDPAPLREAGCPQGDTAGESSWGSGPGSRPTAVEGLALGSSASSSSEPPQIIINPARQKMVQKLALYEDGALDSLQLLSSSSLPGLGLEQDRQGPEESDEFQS
Chain of CSNK1G2 (P78368 whole entry): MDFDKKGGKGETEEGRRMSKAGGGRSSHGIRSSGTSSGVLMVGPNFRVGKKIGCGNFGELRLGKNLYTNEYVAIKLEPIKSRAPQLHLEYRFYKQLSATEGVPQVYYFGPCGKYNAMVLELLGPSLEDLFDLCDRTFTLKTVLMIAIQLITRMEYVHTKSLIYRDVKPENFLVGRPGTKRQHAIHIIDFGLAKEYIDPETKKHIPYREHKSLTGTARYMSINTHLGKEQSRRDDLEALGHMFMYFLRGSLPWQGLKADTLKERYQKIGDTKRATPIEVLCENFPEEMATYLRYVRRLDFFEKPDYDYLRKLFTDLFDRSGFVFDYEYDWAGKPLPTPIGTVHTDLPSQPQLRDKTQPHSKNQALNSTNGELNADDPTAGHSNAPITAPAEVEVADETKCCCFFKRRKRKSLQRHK
Chain of CK1γ2 (P78368 whole entry): as above

Compound: CCCn1c(NC(=O)c2cccc(C(N)=O)c2)nc2ccc(CN3CCCCC3)cc21 [HS-276]
- enzymatic activity (NUAK1): < 15%
- enzymatic activity (CK1γ2): < 15%
- IC50 (IRAK1): 0.264 µM
- IC50 (CSNK1G2): 0.809 µM
- IC50 [1]: 0.234 µM
- time up to which μM serum levels are shown ([2]; post oral gavage, species not stated): up to 8 h
- time up to which μM plasma concentration is shown ([2]; rat, 50 mg/kg oral gavage): 8 to 12 h
- peak urine concentration ([2]; rat, 50 mg/kg oral gavage, at 12 h): 100 µM
- AUC0-last ([2]; rat, PO, 50 mg/kg): 6462 ng·h/mL
- Cmax ([2]; rat, PO, 50 mg/kg): 1890 ng/mL
- Tmax ([2]; rat, PO, 50 mg/kg): 2 h
- half-life ([2]; rat, PO, 50 mg/kg): 5.46 h
- reduction of arthritic clinical score (CIA mouse model; 10 mg/kg QD PO): 18%
- reduction of disease clinical score (CIA mouse model; 25 mg/kg IP): 36%
- reduction of arthritic clinical score (CIA mouse model; 30 mg/kg QD PO): 35%
- disease onset (CIA mouse model; 50 mg/kg IP): significantly delayed disease onset
- reduction of mean clinical score (CIA mouse model; 50 mg/kg IP): 85%
- reduction of bone resorption score (CIA mouse model; [3]): 87%
- reduction of cartilage damage score (CIA mouse model; [3]): 76%
- reduction of inflammation score (CIA mouse model; [3]): 62%
- reduction of pannus score (CIA mouse model; [3]): 86%
- reduction of periosteal bone formation score (CIA mouse model; [3]): 93%
- clinical arthritis scores (CIA mouse model; 50 mg/kg, days 26 through 36, vs disease control): significantly reduced
- reduction of AUC of clinical arthritis scores (CIA mouse model; 50 mg/kg, vs disease control mice): 85%
- disease onset (CIA mouse model; 10 and 30 mg/kg QD PO and 25 mg/kg IP, vs vehicle): did not significantly delay disease onset
- disease incidence (CIA mouse model; day 36, 50 mg/kg IP, vehicle 92%): 75%

Source: PMC9245008 (ACS chemical biology, 2022)
